According to ChEMBL document CHEMBL3872252, “New bithiazolyl hydrazones: Novel synthesis, characterization and antitubercular evaluation” (Bioorg Med Chem Lett, 2017):

Key:
[1] = Cytotoxicity against human MCF7 cells by MTT assay; assay type: toxicity, cell-based
Bacillus subtilis [2] = assay: Growth inhibition of Bacillus subtilis at 30 ug/ml; assay type: functional; conditions: read-out: GI
[3] = Antitubercular activity against Mycobacterium bovis BCG ATCC 35743 active stage measured on day 8 by nitrate reductase based two-fold dilution assay; assay type: functional, Mycobacterium bovis BCG str. ATCC 35743; conditions: Mycobacterium tuberculosis variant bovis BCG, ATCC 35743, 192 h
[4] = Antitubercular activity against Mycobacterium tuberculosis H37Ra ATCC 25177 active stage infected in human THP1 cells measured on day 8 by nitrate reductase assay; assay type: functional, THP-1; conditions: ATCC 25177, 192 h
[5] = Antitubercular activity against Mycobacterium tuberculosis H37Ra ATCC 25177 dormant stage infected in human THP1 cells measured on day 12 by nitrate reductase assay; assay type: functional, THP-1; conditions: ATCC 25177, 288 h
[6] = Selectivity index, ratio of GI50 for human HCT116 cells to MIC90 for Mycobacterium tuberculosis H37Ra ATCC 25177 dormant stage; assay type: toxicity, cell-based, HCT-116; conditions: read-out: Selectivity Index
In short: (§1)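 Cytotoxicity was measured on human MCF-7, HCT116 and THP-1 cells by MTT assay, with paclitaxel as reference. The selectivity index is GI50 for the given cell line divided by MIC90 for the given mycobacterial strain and stage.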

Staphylococcus aureus [7] = assay: Growth inhibition of Staphylococcus aureus at 10 ug/ml; assay type: functional; conditions: read-out: GI
Staphylococcus aureus [8] = assay: Growth inhibition of Staphylococcus aureus at 30 ug/ml; assay type: functional; conditions: read-out: GI
[9] = Selectivity index, ratio of GI50 for human THP1 cells to MIC90 for Mycobacterium tuberculosis H37Ra ATCC 25177 dormant stage; assay type: toxicity, cell-based, THP-1; conditions: read-out: Selectivity Index; in short: as §1
[10] = Antitubercular activity against Mycobacterium tuberculosis H37Ra ATCC 25177 dormant stage measured on day 12 by XTT reduction menadione based two-fold dilution assay; assay type: functional; conditions: ATCC 25177, 288 h
In short: (§2)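 M. tuberculosis H37Ra ATCC 25177 was exposed to 0.7–100 μg/mL in two-fold steps (0.7, 1.5, 3.1 … 100). Active stage was read after 8 days and dormant stage after 12 days of incubation. Inhibition was read by XTT reduction menadione assay (XRMA), absorbance 470 nm. MIC90 is the concentration giving ≥90% inhibition (µg/mL).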

[11] = Antitubercular activity against Mycobacterium tuberculosis H37Ra ATCC 25177 active stage measured on day 8 by XTT reduction menadione based two-fold dilution assay; assay type: functional; conditions: ATCC 25177, 192 h; in short: as §2
Pseudomonas aeruginosa [12] = assay: Growth inhibition of Pseudomonas aeruginosa at 10 ug/ml; assay type: functional; conditions: read-out: GI
[13] = Cytotoxicity against human THP1 cells by MTT assay; assay type: toxicity, cell-based, THP-1
[14] = Selectivity index, ratio of GI50 for human HCT116 cells to MIC90 for Mycobacterium bovis BCG ATCC 35743 active stage; assay type: toxicity, cell-based, HCT-116; conditions: read-out: Selectivity Index
In short: (§3)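 Cytotoxicity was measured on human MCF-7, HCT116 and THP-1 cells by MTT assay, with paclitaxel as reference. GI50 is the concentration inhibiting 50% of cell growth. The selectivity index is GI50 for the given cell line divided by MIC90 for the given mycobacterial strain and stage.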

Escherichia coli [15] = assay: Growth inhibition of Escherichia coli at 3 ug/ml; assay type: functional; conditions: read-out: GI
In short: (§4)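 Screened against Gram-negative E. coli and P. aeruginosa and Gram-positive S. aureus and B. subtilis. Compound was tested at 3 µg/ml, and the read-out is percent growth inhibition.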

[16] = Selectivity index, ratio of GI50 for human MCF7 cells to MIC90 for Mycobacterium bovis BCG ATCC 35743 active stage; assay type: toxicity, cell-based; conditions: read-out: Selectivity Index; in short: as §3
[17] = Selectivity index, ratio of GI50 for human HCT116 cells to MIC90 for Mycobacterium bovis BCG ATCC 35743 dormant stage; assay type: toxicity, cell-based, HCT-116; conditions: read-out: Selectivity Index; in short: as §1
[18] = Selectivity index, ratio of GI50 for human MCF7 cells to MIC90 for Mycobacterium bovis BCG ATCC 35743 dormant stage; assay type: toxicity, cell-based; conditions: read-out: Selectivity Index; in short: as §1
Escherichia coli [19] = assay: Growth inhibition of Escherichia coli at 10 ug/ml; assay type: functional; conditions: read-out: GI
[20] = Selectivity index, ratio of GI50 for human MCF7 cells to MIC90 for Mycobacterium tuberculosis H37Ra ATCC 25177 active stage; assay type: toxicity, cell-based; conditions: read-out: Selectivity Index; in short: as §3
Pseudomonas aeruginosa [21] = assay: Growth inhibition of Pseudomonas aeruginosa at 30 ug/ml; assay type: functional; conditions: read-out: GI
Staphylococcus aureus [22] = assay: Growth inhibition of Staphylococcus aureus at 3 ug/ml; assay type: functional; conditions: read-out: GI; in short: as §4
[23] = Antitubercular activity against Mycobacterium bovis BCG ATCC 35743 dormant stage measured on day 12 by nitrate reductase based two-fold dilution assay; assay type: functional, Mycobacterium bovis BCG str. ATCC 35743; conditions: Mycobacterium tuberculosis variant bovis BCG, ATCC 35743, 288 h
[24] = Cytotoxicity against human HCT116 cells by MTT assay; assay type: toxicity, cell-based, HCT-116
[25] = Selectivity index, ratio of GI50 for human MCF7 cells to MIC90 for Mycobacterium tuberculosis H37Ra ATCC 25177 dormant stage; assay type: toxicity, cell-based; conditions: read-out: Selectivity Index; in short: as §1
Bacillus subtilis [26] = assay: Growth inhibition of Bacillus subtilis at 10 ug/ml; assay type: functional; conditions: read-out: GI
[27] = Selectivity index, ratio of GI50 for human THP1 cells to MIC90 for Mycobacterium tuberculosis H37Ra ATCC 25177 active stage; assay type: toxicity, cell-based, THP-1; conditions: read-out: Selectivity Index; in short: as §3
Escherichia coli [28] = assay: Growth inhibition of Escherichia coli at 30 ug/ml; assay type: functional; conditions: read-out: GI
[29] = Selectivity index, ratio of GI50 for human THP1 cells to MIC90 for Mycobacterium bovis BCG ATCC 35743 active stage; assay type: toxicity, cell-based, THP-1; conditions: read-out: Selectivity Index; in short: as §3
Pseudomonas aeruginosa [30] = assay: Growth inhibition of Pseudomonas aeruginosa at 3 ug/ml; assay type: functional; conditions: read-out: GI; in short: as §4
[31] = Selectivity index, ratio of GI50 for human THP1 cells to MIC90 for Mycobacterium bovis BCG ATCC 35743 dormant stage; assay type: toxicity, cell-based, THP-1; conditions: read-out: Selectivity Index; in short: as §1
[32] = Selectivity index, ratio of GI50 for human HCT116 cells to MIC90 for Mycobacterium tuberculosis H37Ra ATCC 25177 active stage; assay type: toxicity, cell-based, HCT-116; conditions: read-out: Selectivity Index; in short: as §3
Bacillus subtilis [33] = assay: Growth inhibition of Bacillus subtilis at 3 ug/ml; assay type: functional; conditions: read-out: GI; in short: as §4

C/C(=N\Nc1nc(-c2ccc(F)cc2)cs1)c1sc(-c2ccccc2)nc1C
GI50 ([1]; MCF7 cells): > 100 µg/mL | GI90 ([1]; mcf7): > 100 µg/mL | inhibition of growth at 30 µg/mL (Bacillus subtilis [2]): 71.1% | IC50 [3]: > 100 µg/mL | MIC90 [3]: > 100 µg/mL | MIC90 [4]: > 100 µg/mL | MIC90 [5]: > 100 µg/mL | selectivity ratio [6]: 1 | inhibition of growth at 10 µg/mL (Staphylococcus aureus [7]): 72.5% | inhibition of growth at 30 µg/mL (Staphylococcus aureus [8]): 73.2% | selectivity ratio [9]: 1 | IC50 [10]: > 100 µg/mL | MIC90 [10]: > 100 µg/mL | IC50 [11]: > 100 µg/mL | MIC90 [11]: > 100 µg/mL | inhibition of growth at 10 µg/mL (Pseudomonas aeruginosa [12]): 73.2% | GI50 ([13]; THP1 cells): > 100 µg/mL | GI90 ([13]; thp-1): > 100 µg/mL | selectivity ratio [14]: 1 | inhibition of growth at 3 µg/mL (Escherichia coli [15]): 72.5% | selectivity ratio [16]: 1 | selectivity ratio [17]: 1 | selectivity ratio [18]: 1 | inhibition of growth at 10 µg/mL (Escherichia coli [19]): 74% | selectivity ratio [20]: 1 | inhibition of growth at 30 µg/mL (Pseudomonas aeruginosa [21]): 74% | inhibition of growth at 3 µg/mL (Staphylococcus aureus [22]): 70.7% | IC50 [23]: > 100 µg/mL | MIC90 [23]: > 100 µg/mL | GI50 ([24]; HCT116 cells): > 100 µg/mL | GI90 ([24]; hct-116): > 100 µg/mL | selectivity ratio [25]: 1 | inhibition of growth at 10 µg/mL (Bacillus subtilis [26]): 70.2% | selectivity ratio [27]: 1 | inhibition of growth at 30 µg/mL (Escherichia coli [28]): 74.7% | selectivity ratio [29]: 1 | inhibition of growth at 3 µg/mL (Pseudomonas aeruginosa [30]): 71.5% | selectivity ratio [31]: 1 | selectivity ratio [32]: 1 | inhibition of growth at 3 µg/mL (Bacillus subtilis [33]): 68.5%
